ChEMBL document CHEMBL5046294, “Rational Design, Chemical Syntheses, and Biological Evaluations of Peripherally Selective Mu Opioid Receptor Ligands as Potential Opioid Induced Constipation Treatment” (J Med Chem, 2022)
The source made the active and inactive calls.

Tests used:
[1] = system: Mus musculus; assay: Antinociceptive activity against Swiss Webster mouse assessed as tail withdrawal latency from warm water by measuring maximum possible effect at 10 mg/kg, sc measured after 20 mins by warm water tail immersion assay; assay type: functional
Outline: (§1)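 Male Swiss Webster mice, 5–8 weeks, 25–35 g, 6 per group. Tail immersed (distal third) in water at 56 ± 0.1 °C. Mice included only with baseline latency 2–4 s. Compound 10 mg/kg s.c.; in the challenge arm it was given 5 min before morphine 10 mg/kg s.c. Latency read 20 min after injection, 10-s cutoff. %MPE = (test − control)/(10 − control) × 100. Dunnett-corrected one-way ANOVA.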

[2] = target: T1, Mu-type opioid receptor (Mus musculus, UniProt P42866); assay: Antagonist activity at mouse mu opioid receptor expressed in CHO cell membrane assessed as reduction in DAMGO-induced […]-GTPgammaS binding incubated for 1.5 hrs by liquid scintillation counting method; assay type: functional, cell membranes
[3] = target: Mu-type opioid receptor (Mus musculus) (UniProt P42866); assay: Antagonist activity at mouse mu opioid receptor expressed in CHO cell membrane assessed as reduction in DAMGO-induced […]-GTPgammaS binding by measuring maximal efficacy incubated for 1.5 hrs by liquid scintillation counting method relative to control; assay type: functional, cell membranes
Outline: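 [³⁵S]GTPγS binding. Membranes (10 μg protein) from CHO cells expressing MOR, KOR or DOR. Buffer TME (50 mM Tris, 3 mM MgCl₂, 0.2 mM EGTA, pH 7.4) with 100 mM NaCl, 20 μM GDP and 0.1 nM [³⁵S]GTPγS. Test compound at varying concentrations. Incubation 1.5 h at 30 °C. Nonspecific binding with 20 μM unlabeled GTPγS. Reference full agonist at 3 μM: DAMGO (MOR), U50488H (KOR), SNC80 (DOR). Filtration, then scintillation counting. Duplicates, at least three repeats.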

[4] = Selectivity index, ratio of Ki for binding affinity to human delta opioid receptor to Ki for binding affinity to mouse mu opioid receptor
Outline: (§2)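 Competition binding. Membranes (30 μg protein) from CHO cells with mouse MOR or KOR, or human DOR. Incubated with radioligand and varying test concentrations in TME buffer, pH 7.4, 1.5 h at 30 °C. Filtration harvest. Nonspecific binding defined with 5 μM naltrexone (MOR), U50,488 (KOR) or SNC80 (DOR). IC₅₀ by nonlinear regression, converted to Ki by Cheng-Prusoff. Selectivity ratios taken from these Ki values. At least three independent experiments.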

[5] = target: T1, Mu-type opioid receptor; assay: Binding affinity to mouse mu opioid receptor expressed in CHO cells in presence of naltrexone incubated for 1.5 hrs by competitive radioligand binding assay; assay type: cell-based; outline: as §2
[6] = organism: Mus musculus; assay: Selectivity index, ratio of Ki for binding affinity to mouse kappa opioid receptor to Ki for binding affinity to mouse mu opioid receptor; outline: as §2
[7] = target: Delta-type opioid receptor (Homo sapiens, UniProt P41143); assay: Binding affinity to human delta opioid receptor in presence of SNC80 incubated for 1.5 hrs by competitive radioligand binding assay; outline: as §2
[8] = system: Mus musculus; assay: Antinociceptive activity against sc dosed Swiss Webster mouse model assessed as effect on morphine induced antinociception by measuring tail withdrawal latency from warm water incubated for 5 mins followed by morphine addition measured after 20 mins by warm water tail immersion assay; assay type: functional; conditions: time 25.0 min; outline: as §1
[9] = target: Kappa-type opioid receptor (Mus musculus, UniProt P33534); assay: Binding affinity to mouse kappa opioid receptor expressed in CHO cells in presence of U50488 incubated for 1.5 hrs by competitive radioligand binding assay; assay type: cell-based; outline: as §2
[10] = system: Mus musculus; assay: Gastroprokinetic activity in Swiss Webster mouse assessed as stimulation of gastrointestinal motility by measuring time required to defecation of red fecal pellet at 10 mg/kg, po incubated for 5 mins followed by morphine addition at 10 mg/kg and measured after 20 mins by carmine red dye assay; assay type: functional; conditions: time 25 min
Outline: (§3)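 Male Swiss Webster mice, 5–6 per group, housed singly. Compound or vehicle given s.c. or by oral gavage 5 min before morphine (10 or 5 mg/kg) or vehicle. 20 min after morphine, 0.2 mL of 6% carmine red in 0.5% CMC given orally (time 0). Time to first red pellet recorded, 6-h cutoff. Dunnett-corrected one-way ANOVA.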

[11] = system: Mus musculus; assay: Gastroprokinetic activity in Swiss Webster mouse assessed as stimulation of gastrointestinal motility by measuring time required to defecation of red fecal pellet at 10 mg/kg, sc incubated for 5 mins followed by morphine addition at 10 mg/kg and measured after 20 mins by carmine red dye assay; assay type: functional; conditions: time 25 min; outline: as §3
[12] = system: Mus musculus; assay: Reversal of morphine induced constipation in Swiss Webster mouse at 10 mg/kg, po for 5 mins followed by morphine addition measured after 20 mins by carmine red dye assay relative to control; assay type: functional; conditions: time 25 min; outline: as §3

Row | Structure (SMILES) | MPE [1] | EC50 [2] | Emax [3] | Ratio Ki [4] | Ki [5] | Ratio Ki [6] | Ki [7] | Activity [8] | Ki [9] | Activity [1] | Time [10] | Time [11] | Activity [12]
1 | O=C(Cc1cc[nH]n1)N[C@@H]1CC[C@@]2(O)[C@H]3Cc4ccc(O)c5c4[C@@]2(CCN3CC2CC2)[C@H]1O5 | 39.3% | 2.5 nM | 20.4% | 186 | 0.2 nM | 26 | 36.8 nM | inactive | 5.05 nM | – | – | – | –
2 | O=C(Cc1cnc[nH]1)N[C@@H]1CC[C@@]2(O)[C@H]3Cc4ccc(O)c5c4[C@@]2(CCN3CC2CC2)[C@H]1O5 | – | 4.64 nM | 20.9% | 91 | 0.82 nM | 6 | 74.5 nM | inactive | 4.82 nM | inactive | – | – | –
3 | O=C(Cc1ncc[nH]1)N[C@H]1CC[C@@]2(O)[C@H]3Cc4ccc(O)c5c4[C@@]2(CCN3CC2CC2)[C@H]1O5 | 36.9% | 1.81 nM | 19.2% | 21 | 0.83 nM | 4 | 17.7 nM | – | 3.45 nM | – | – | – | –
4 | O=C(N[C@H]1CC[C@@]2(O)[C@H]3Cc4ccc(O)c5c4[C@@]2(CCN3CC2CC2)[C@H]1O5)c1cc[nH]n1 | – | 2.33 nM | 19.6% | 35 | 0.61 nM | 2 | 21.2 nM | inactive | 1.05 nM | inactive | – | – | –
5 | O=C(N[C@@H]1CC[C@@]2(O)[C@H]3Cc4ccc(O)c5c4[C@@]2(CCN3CC2CC2)[C@H]1O5)c1cc[nH]n1 | – | 1.83 nM | 10.9% | 52 | 0.28 nM | 3 | 14.5 nM | inactive | 0.95 nM | inactive | – | – | –
6 | O=C(N[C@@H]1CC[C@@]2(O)[C@H]3Cc4ccc(O)c5c4[C@@]2(CCN3CC2CC2)[C@H]1O5)c1cn[nH]c1 | – | 1.77 nM | 16.3% | 72 | 0.65 nM | 4 | 46.8 nM | inactive | 2.51 nM | inactive | – | – | –
7 | O=C(CCc1ncc[nH]1)N[C@@H]1CC[C@@]2(O)[C@H]3Cc4ccc(O)c5c4[C@@]2(CCN3CC2CC2)[C@H]1O5 | – | 1.24 nM | 17.7% | 99 | 0.57 nM | 1 | 55.8 nM | inactive | 0.57 nM | inactive | – | – | –
8 | O=C(N[C@H]1CC[C@@]2(O)[C@H]3Cc4ccc(O)c5c4[C@@]2(CCN3CC2CC2)[C@H]1O5)c1cn[nH]c1 | – | 1.24 nM | 23.1% | 64 | 0.59 nM | 8 | 37.5 nM | inactive | 4.7 nM | inactive | – | – | –
9 | O=C(Cc1cn[nH]c1)N[C@@H]1CC[C@@]2(O)[C@H]3Cc4ccc(O)c5c4[C@@]2(CCN3CC2CC2)[C@H]1O5 | – | – | 22.2% | 390 | 0.17 nM | 82 | 66.6 nM | inactive | 13.9 nM | inactive | 69 min | 174 min | 40%
10 | O=C(CCc1cnc[nH]1)N[C@H]1CC[C@@]2(O)[C@H]3Cc4ccc(O)c5c4[C@@]2(CCN3CC2CC2)[C@H]1O5 | – | 9.47 nM | 25.4% | 106 | 0.2 nM | 6 | 21.5 nM | inactive | 1.21 nM | inactive | – | – | –
11 | O=C(CCc1cnc[nH]1)N[C@@H]1CC[C@@]2(O)[C@H]3Cc4ccc(O)c5c4[C@@]2(CCN3CC2CC2)[C@H]1O5 | – | 3.19 nM | 15.7% | 60 | 0.6 nM | 3 | 35.5 nM | inactive | 1.8 nM | inactive | – | – | –
12 | O=C(N[C@H]1CC[C@@]2(O)[C@H]3Cc4ccc(O)c5c4[C@@]2(CCN3CC2CC2)[C@H]1O5)c1cnc[nH]1 | – | 4.42 nM | 20.7% | 29 | 1.11 nM | 2 | 32.5 nM | inactive | 2.76 nM | inactive | – | – | –
13 | O=C(CCc1cc[nH]n1)N[C@H]1CC[C@@]2(O)[C@H]3Cc4ccc(O)c5c4[C@@]2(CCN3CC2CC2)[C@H]1O5 | – | 4.22 nM | 22.2% | 433 | 0.5 nM | 6 | 217 nM | inactive | 2.75 nM | inactive | – | – | –
14 | O=C(Cc1cn[nH]c1)N[C@H]1CC[C@@]2(O)[C@H]3Cc4ccc(O)c5c4[C@@]2(CCN3CC2CC2)[C@H]1O5 | – | 8.17 nM | 28.4% | 3920 | 0.88 nM | 118 | 3440 nM | inactive | 104 nM | inactive | 70 min | 172 min | 39%
15 | O=C(CCc1cc[nH]n1)N[C@@H]1CC[C@@]2(O)[C@H]3Cc4ccc(O)c5c4[C@@]2(CCN3CC2CC2)[C@H]1O5 | – | 2.76 nM | 13.2% | 202 | 0.21 nM | 10 | 42.2 nM | inactive | 2 nM | inactive | – | – | –
16 | O=C(CCc1ncc[nH]1)N[C@H]1CC[C@@]2(O)[C@H]3Cc4ccc(O)c5c4[C@@]2(CCN3CC2CC2)[C@H]1O5 | – | 4.26 nM | 21.7% | 6 | 0.69 nM | 1 | 3.94 nM | inactive | 0.79 nM | inactive | – | – | –
17 | O=C(Cc1cnc[nH]1)N[C@H]1CC[C@@]2(O)[C@H]3Cc4ccc(O)c5c4[C@@]2(CCN3CC2CC2)[C@H]1O5 | – | 3.61 nM | 21% | 59 | 1.34 nM | 3 | 79.4 nM | inactive | 3.57 nM | inactive | – | – | –
18 | O=C(CCc1cn[nH]c1)N[C@@H]1CC[C@@]2(O)[C@H]3Cc4ccc(O)c5c4[C@@]2(CCN3CC2CC2)[C@H]1O5 | – | 4.28 nM | 10.7% | 322 | 0.3 nM | 40 | 97.8 nM | inactive | 12.3 nM | inactive | – | – | –
19 | O=C(Cc1ncc[nH]1)N[C@@H]1CC[C@@]2(O)[C@H]3Cc4ccc(O)c5c4[C@@]2(CCN3CC2CC2)[C@H]1O5 | – | 2.07 nM | 23.5% | 188 | 0.48 nM | 11 | 89.8 nM | inactive | 5.17 nM | inactive | – | – | –
20 | O=C(CCc1cn[nH]c1)N[C@H]1CC[C@@]2(O)[C@H]3Cc4ccc(O)c5c4[C@@]2(CCN3CC2CC2)[C@H]1O5 | – | 12.3 nM | 14.2% | 83 | 1.09 nM | 36 | 91.2 nM | inactive | 39.5 nM | inactive | – | – | –
